Measurements published in ChEMBL document CHEMBL1157028, “Synthesis and anti-inflammatory activity of novel (substituted)benzylidene acetone oxime ether derivatives: molecular modeling study” (Eur J Med Chem, 2010).

Legend:
Rattus norvegicus [1] = assay: Antiinflammatory activity in Wistar rat assessed as inhibition of carrageenan-induced paw edema at equimolar ip dose relative […] diclofenac sodium administered 1 hr before carrageenan challenge measured after 3 hrs relative to control; format: functional
Procedure, shortened: (§1)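 Wistar rats (100–120 g), 5 per group, were dosed ip either at equimolar […] or at three graded doses to derive ED50. Vehicle-only rats served as controls. After 1 h, 0.05 mL 1% carrageenin in saline (made 24 h earlier) was injected subplantar into the right hind paw and saline into the left. At 3 h, rats were killed and both paws cut and weighed. Right-over-left % weight increase gave % oedema reduction versus control.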

Rattus norvegicus [2] = assay: Antiinflammatory activity in Wistar rat assessed as inhibition of carrageenan-induced paw edema at […], ip administered 1 hr before carrageenan challenge measured after 3 hrs relative to control; format: functional; procedure, shortened: as §1
Mus musculus [3] = assay: Analgesic activity in Swiss albino mouse assessed as inhibition of acetic acid-induced writhing at 50 mg/kg, po administered 2 hrs before acetic acid challenge measured after 20 mins relative to control; format: functional
Procedure, shortened: (§2)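 Swiss albino mice of either sex (20–25 g), in groups of 6, were housed at 22 ± 2 °C on a 12 h light/dark cycle. Drug was given orally and vehicle alone to negative controls. After 2 h, 0.2 mL 3% acetic acid was injected ip. Writhes were counted over 20 min, and % reduction in writhe number versus the control group was calculated.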

Rattus norvegicus [4] = assay: Antiinflammatory activity in Wistar rat assessed as inhibition of carrageenan-induced paw edema at 50 mg/kg, ip administered 1 hr before carrageenan challenge measured after 3 hrs relative to control; format: functional; settings: route intraperitoneal; procedure, shortened: as §1
Rattus norvegicus [5] = assay: Antiinflammatory activity in Wistar rat assessed as inhibition of carrageenan-induced paw edema at 75 mg/kg, ip administered 1 hr before carrageenan challenge measured after 3 hrs relative to control; format: functional; settings: route intraperitoneal; procedure, shortened: as §1
Rattus norvegicus [6] = assay: Gastrointestinal toxicity in Wistar rat assessed as length of elongated ulcer at equimolar po dose relative […] diclofenac sodium qd for 5 days measured after 10 hrs last post dose; format: organism-based; settings: in vivo
Procedure, shortened: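 Rats, 5 per group, were given oral equimolar doses ([…]) daily for 5 days. They were killed by ether overdose 10 h after the last dose. Stomachs were rinsed with saline, opened along the greater curvature and examined under a ×10 hand lens. Ulcer number and summed ulcer length were recorded per animal, and the mean was taken as ulcer index.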

Rattus norvegicus [7] = assay: Antiinflammatory activity in ip dosed Wistar rat assessed as inhibition of carrageenan-induced paw edema administered 1 hr before carrageenan challenge measured after 3 hrs relative to control; format: functional; procedure, shortened: as §1
Rattus norvegicus [8] = assay: Antiinflammatory activity in Wistar rat assessed as inhibition of carrageenan-induced paw edema at 30 mg/kg, ip administered 1 hr before carrageenan challenge measured after 3 hrs relative to control; format: functional; settings: route intraperitoneal; procedure, shortened: as §1
[9] = Acute toxicity in ip dosed Wistar rat assessed as mortality after 24 hrs; format: organism-based; settings: in vivo
Mus musculus [10] = assay: Analgesic activity in Swiss albino mouse assessed as inhibition of acetic acid-induced writhing at 100 mg/kg, po administered 2 hrs before acetic acid challenge measured after 20 mins relative to control; format: functional; procedure, shortened: as §2
Mus musculus [11] = assay: Analgesic activity in Swiss albino mouse assessed as inhibition of acetic acid-induced writhing at 45 mg/kg, po administered 2 hrs before acetic acid challenge measured after 20 mins relative to control; format: functional; procedure, shortened: as §2
Rattus norvegicus [12] = assay: Antiinflammatory activity in Wistar rat assessed as inhibition of carrageenan-induced paw edema at 45 mg/kg, ip administered 1 hr before carrageenan challenge measured after 3 hrs relative to control; format: functional; settings: route intraperitoneal; procedure, shortened: as §1
[13] = Therapeutic index, ED50 for antiinflammatory activity to LD50 for acute toxicity in Wistar rat; settings: read-out: TI
Mus musculus [14] = assay: Analgesic activity in Swiss albino mouse assessed as inhibition of acetic acid-induced writhing at 37 mg/kg, po administered 2 hrs before acetic acid challenge measured after 20 mins relative to control; format: functional; procedure, shortened: as §2
Rattus norvegicus [15] = assay: Antiinflammatory activity in Wistar rat assessed as inhibition of carrageenan-induced paw edema at 37 mg/kg, ip administered 1 hr before carrageenan challenge measured after 3 hrs relative to control; format: functional; settings: route intraperitoneal; procedure, shortened: as §1

SMILES: CCOC(=O)CO/N=C(C)/C=C/c1ccc(Cl)cc1
- inhibition (INH) (Rattus norvegicus [1]): 26.23%

SMILES: CC(/C=C/c1ccc(Cl)cc1)=N\OCC(=O)Nc1ccccc1
- inhibition (INH) (Rattus norvegicus [1]): 29.45%

SMILES: COc1ccc(/C=C/C(C)=N/OC(C)C(N)=O)cc1 (centres undefined)
- inhibition (INH) (Rattus norvegicus [1]): 58.53%

SMILES: COc1ccc(NC(=O)CO/N=C(C)/C=C/c2ccccc2)cc1
- inhibition (INH) (Rattus norvegicus [1]): 49.64%

SMILES: COc1ccc(/C=C/C(C)=N/OCC(N)=O)cc1
- inhibition (INH) (Rattus norvegicus [1]): 38.21%

SMILES: CCOC(=O)CO/N=C(C)/C=C/c1ccccc1
- inhibition (INH) (Rattus norvegicus [1]): 29.76%

SMILES: COc1ccc(/C=C/C(C)=N/OCC(=O)Nc2ccc(OC)cc2)cc1
- inhibition (INH) (Rattus norvegicus [1]): 37.25%

SMILES: CCOC(=O)C(C)O/N=C(C)/C=C/c1ccc(OC)cc1 (centres undefined)
- inhibition (INH) (Rattus norvegicus [1]): 21.66%

SMILES: COc1ccc(/C=C/C(C)=N/OCC(=O)Nc2ccccc2)cc1
- inhibition (INH) (Rattus norvegicus [1]): 42.91%

SMILES: COc1ccc(NC(=O)CO/N=C(C)/C=C/c2ccc(Cl)cc2)cc1
- inhibition (INH) (Rattus norvegicus [1]): 48.16%

SMILES: CCOC(=O)C(C)O/N=C(C)/C=C/c1ccccc1 (centres undefined)
- inhibition (INH) (Rattus norvegicus [1]): 33.2%

SMILES: CC(/C=C/c1ccc(Cl)cc1)=N\OCC(=O)Nc1ccc(Cl)cc1
- inhibition (INH) (Rattus norvegicus [1]): 40.89%

SMILES: COc1ccc(/C=C/C(C)=N/OCC(=O)O)cc1
- inhibition (INH) (Rattus norvegicus [1]): 7.35%

SMILES: CC(/C=C/c1ccccc1)=N\OCC(=O)Nc1ccc(Cl)cc1
- inhibition (INH) (Rattus norvegicus [1]): 28.66%

SMILES: O=C([O-])Cc1ccccc1Nc1c(Cl)cccc1Cl.[Na+] [DICLOFENAC SODIUM]
- inhibition (INH) (Rattus norvegicus [2]): 72.13%
- inhibition in vivo at 50 mg/kg (Mus musculus [3]): 71.1%
- inhibition in vivo at 50 mg/kg (Rattus norvegicus [4]): 72.1%
- inhibition in vivo at 75 mg/kg (Rattus norvegicus [5]): 80.2%
- Activity (Rattus norvegicus [6]): 7.9 mm
- ED50 (Rattus norvegicus [7]): 30.6 mg/kg
- inhibition in vivo at 30 mg/kg (Rattus norvegicus [8]): 46%

SMILES: CC(/C=C/c1ccc(Cl)cc1)=N\OC(C)C(=O)NN (centres undefined)
- inhibition (INH) (Rattus norvegicus [1]): 43.49%

SMILES: CC(/C=C/c1ccc(Cl)cc1)=N\OCC(=O)NC(C)C
- inhibition (INH) (Rattus norvegicus [1]): 28.49%

SMILES: CCOC(=O)C(C)O/N=C(C)/C=C/c1ccc(Cl)cc1 (centres undefined)
- inhibition (INH) (Rattus norvegicus [1]): 44.52%

SMILES: CC(/C=C/c1ccccc1)=N\OC(C)C(=O)NN (centres undefined)
- inhibition (INH) (Rattus norvegicus [1]): 56.27%

SMILES: COc1ccc(/C=C/C(C)=N/OC(C)C(=O)NC(C)C)cc1 (centres undefined)
- inhibition (INH) (Rattus norvegicus [1]): 27.53%

SMILES: CC(/C=C/c1ccc(Cl)cc1)=N\OCC(=O)O
- inhibition (INH) (Rattus norvegicus [1]): 50.57%

SMILES: CC(/C=C/c1ccc(Cl)cc1)=N\OCC(N)=O
- inhibition (INH) (Rattus norvegicus [1]): 50.77%

SMILES: COc1ccc(/C=C/C(C)=N/OCC(=O)NC(C)C)cc1
- inhibition (INH) (Rattus norvegicus [1]): 41.68%

SMILES: CC(/C=C/c1ccc(Cl)cc1)=N\OC(C)C(=O)O (centres undefined)
- LD50 at 24 h [9]: 745 mg/kg
- inhibition in vivo at 100 mg/kg (Mus musculus [10]): 39.1%
- inhibition (INH) (Rattus norvegicus [1]): 66.7%
- inhibition in vivo at 75 mg/kg (Rattus norvegicus [5]): 75.2%
- inhibition in vivo at 45 mg/kg (Mus musculus [11]): 20.3%
- inhibition in vivo at 45 mg/kg (Rattus norvegicus [12]): 66.7%
- Activity (Rattus norvegicus [6]): 8.1 mm
- ED50 (Rattus norvegicus [7]): 29.9 mg/kg
- inhibition in vivo at 30 mg/kg (Rattus norvegicus [8]): 45.1%
- selectivity ratio [13]: 24.9

SMILES: CC(/C=C/c1ccccc1)=N\OCC(N)=O
- inhibition (INH) (Rattus norvegicus [1]): 49.71%

SMILES: CC(/C=C/c1ccc(Cl)cc1)=N\OCC(=O)NN
- inhibition (INH) (Rattus norvegicus [1]): 21.76%

SMILES: CC(/C=C/c1ccccc1)=N\OCC(=O)NN
- inhibition (INH) (Rattus norvegicus [1]): 29.01%

SMILES: COc1ccc(/C=C/C(C)=N/OCC(=O)NN)cc1
- inhibition (INH) (Rattus norvegicus [1]): 24.44%

SMILES: CC(/C=C/c1ccccc1)=N\OC(C)C(=O)NC(C)C (centres undefined)
- inhibition (INH) (Rattus norvegicus [1]): 37.38%

SMILES: CCOC(=O)CO/N=C(C)/C=C/c1ccc(OC)cc1
- inhibition (INH) (Rattus norvegicus [1]): 22.14%

SMILES: COc1ccc(/C=C/C(C)=N/OCC(=O)Nc2ccc(Cl)cc2)cc1
- inhibition (INH) (Rattus norvegicus [1]): 43.32%

SMILES: CC(/C=C/c1ccc(Cl)cc1)=N\OC(C)C(N)=O (centres undefined)
- inhibition (INH) (Rattus norvegicus [1]): 57.54%

SMILES: CC(/C=C/c1ccccc1)=N\OCC(=O)Nc1ccccc1
- inhibition (INH) (Rattus norvegicus [1]): 35.43%

SMILES: CC(/C=C/c1ccccc1)=N\OC(C)C(=O)O (centres undefined)
- inhibition (INH) (Rattus norvegicus [1]): 40.85%

SMILES: CC(/C=C/c1ccccc1)=N\OCC(=O)O
- inhibition (INH) (Rattus norvegicus [1]): 45.62%

SMILES: CC(/C=C/c1ccc(Cl)cc1)=N\OC(C)C(=O)NC(C)C (centres undefined)
- inhibition (INH) (Rattus norvegicus [1]): 42.84%

SMILES: CC(/C=C/c1ccccc1)=N\OC(C)C(N)=O (centres undefined)
- inhibition in vivo at 37 mg/kg (Mus musculus [14]): 53.6%
- LD50 at 24 h [9]: 745 mg/kg
- inhibition in vivo at 100 mg/kg (Mus musculus [10]): 82.5%
- inhibition (INH) (Rattus norvegicus [1]): 63.23%
- inhibition in vivo at 75 mg/kg (Rattus norvegicus [5]): 69.1%
- inhibition in vivo at 37 mg/kg (Rattus norvegicus [15]): 63.2%
- Activity (Rattus norvegicus [6]): 0.3 mm
- ED50 (Rattus norvegicus [7]): 34.3 mg/kg
- inhibition in vivo at 30 mg/kg (Rattus norvegicus [8]): 37.7%
- selectivity ratio [13]: 20.1

SMILES: COc1ccc(/C=C/C(C)=N/OC(C)C(=O)O)cc1 (centres undefined)
- inhibition (INH) (Rattus norvegicus [1]): 45.38%

SMILES: COc1ccc(/C=C/C(C)=N/OC(C)C(=O)NN)cc1 (centres undefined)
- inhibition (INH) (Rattus norvegicus [1]): 38.76%

SMILES: CC(/C=C/c1ccccc1)=N\OCC(=O)NC(C)C
- inhibition (INH) (Rattus norvegicus [1]): 30.93%
